From ChEMBL document CHEMBL4665889, “Design, Synthesis, and Pharmacological Characterization of a Neutral, Non-Prodrug Thrombin Inhibitor with Good Oral Pharmacokinetics” (J Med Chem, 2020)

What was measured:
[1] = Permeability from apical to basolateral side in human Caco2 cells incubated for 2 hrs by LC-MS/MS analysis; type: ADME, cell-based; conditions: Caco-2
In short: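 Caco-2 cells grown 15 d on 0.4 μm inserts, TEER ≥600 Ω. Compound (DMSO stock diluted 100-fold) in HBSS pH 7.4 with 10 mM HEPES and 20 mM glucose, added apically or basolaterally. Incubated 2 h at 37 °C and analysed by LC-MS/MS. Papp = (Vr/P0)·(1/S)·(P2/t); mean and SD.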

[2] = Clearance in Wistar rat hepatocytes at 1 uM incubated up to 90 mins by LC-MS/MS analysis; type: ADME, cell-based, Hepatocyte; conditions: for CLhep predicted at 1 µM: Wistar
In short: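 Fresh male Wistar rat hepatocytes, 1 × 10⁶ viable cells/mL, in Williams' medium E at 37 °C, pH 7.4, with 1 μM substrate and <1% acetonitrile. Samples at 2–90 min quenched in acetonitrile and analysed by LC-MS/MS.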

[3] = molecular target: T1, Nuclear receptor subfamily 1 group I member 2 (Homo sapiens, UniProt O75469); test: Activation of human PXR expressed in human HepG2 cells; type: ADME, cell-based
T1 sequence (O75469 whole entry): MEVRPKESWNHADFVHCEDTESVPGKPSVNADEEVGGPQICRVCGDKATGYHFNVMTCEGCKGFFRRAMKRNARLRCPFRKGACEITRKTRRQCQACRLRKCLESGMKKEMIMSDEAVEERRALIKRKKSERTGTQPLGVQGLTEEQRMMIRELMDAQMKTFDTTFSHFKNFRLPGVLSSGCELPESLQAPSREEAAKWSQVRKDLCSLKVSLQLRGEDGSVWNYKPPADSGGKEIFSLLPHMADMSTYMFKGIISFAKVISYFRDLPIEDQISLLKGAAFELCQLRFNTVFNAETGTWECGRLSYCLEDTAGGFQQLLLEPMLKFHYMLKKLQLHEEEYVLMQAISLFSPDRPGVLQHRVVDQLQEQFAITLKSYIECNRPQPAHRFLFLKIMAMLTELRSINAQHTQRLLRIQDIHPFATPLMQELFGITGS
In short: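 HepG2 cells transiently co-transfected with human PXR and a luciferase reporter under the human CYP3A4 promoter, 48 h before readout. 24 h after seeding, 1:3 serial dilutions (2 nM to 50 μM, 0.5% DMSO) added. Luminescence normalized to rifampicin (100%) and DMSO (0%). MEC is the lowest concentration raising signal above 4-fold SD of DMSO background.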

[4] = Volume of distribution at steady state in Wistar Hannover rat at 0.3 to 0.5 mg/kg, iv by LC-MS/MS analysis; type: ADME, organism-based; conditions: in vivo, dose 0.3-0.5 mg/kg, time <=24 hrs, read-out: Vdss
In short: (§1)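 Male Wistar Hannover rats, catheterized under isoflurane; one day later iv injection into lateral tail vein at 0.3 to 0.5 mg/kg in plasma containing 2% DMSO. Blood sampled via catheter from 0.033 to 24 h. Plasma precipitated with acetonitrile, analysed by LC-MS/MS (10 mM ammonium acetate pH 3.0/acetonitrile gradient). PK parameters calculated from plasma concentrations.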

[5] = molecular target: T1, Nuclear receptor subfamily 1 group I member 2; test: Activation of human PXR human hepatocytes assessed as induction of CYP3A4 mRNA expression incubated for 48 hrs by qPCR analysis; type: ADME, tissue-based, Hepatocyte
In short: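 Human hepatocytes in collagen sandwich, cultured 1 d, then treated with eight 1:3 serial concentrations for 2 consecutive days with daily media change. mRNA isolated on magnetic beads, reverse transcribed, and quantified by TaqMan qRT-PCR against actin/tubulin. Fold induction over vehicle by ΔΔCt; NOEL reported.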

[6] = AUC/dose in Wistar Hannover rat at 0.3 to 0.5 mg/kg, iv by LC-MS/MS analysis; type: ADME, organism-based; conditions: in vivo, dose 0.3-0.5 mg/kg, time <=24 hrs; in short: as §1
[7] = MRT in Wistar Hannover rat at 0.3 to 0.5 mg/kg, iv by LC-MS/MS analysis; type: ADME, organism-based; conditions: in vivo, dose 0.3-0.5 mg/kg, time <=24 hrs; in short: as §1
[8] = Ratio of drug level in blood to plasma in Wistar Hannover rat at 0.3 to 0.5 mg/kg, iv by LC-MS/MS analysis; type: ADME, organism-based; conditions: blood and plasma, dose 0.3-0.5 mg/kg, time <=24 hrs
[9] = Half life in Wistar Hannover rat at 0.3 to 0.5 mg/kg, iv by LC-MS/MS analysis; type: ADME, organism-based; conditions: in vivo, dose 0.3-0.5 mg/kg, time <=24 hrs; in short: as §1
[10] = Blood clearance in Wistar Hannover rat at 0.3 to 0.5 mg/kg, iv by LC-MS/MS analysis; type: ADME, organism-based; conditions: whole blood, dose 0.3-0.5 mg/kg, time <=24 hrs; in short: as §1
[11] = Oral bioavailability in Wistar Hannover rat at 1 mg/kg by LC-MS/MS analysis; type: ADME, organism-based; conditions: in vivo, time <=24 hrs
In short: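 Catheterized male Wistar Hannover rats dosed by gavage at 1 mg/kg in 10% ethanol/40% PEG/50% water. Blood taken via catheter at 0.083 to 24 h. Plasma precipitated with acetonitrile and analysed by LC-MS/MS. Bioavailability derived against iv dosing at 0.3 to 0.5 mg/kg.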

Row | Papp A→B at 2 h [1] [×10⁻⁶ cm/s] | CLhep predicted at 1 µM [2] [mL/min/kg] | MEC [3] [µM] | Compound | other results
1 | 7.1 | 21.7 | 3.1 | COc1cc(C(=O)N2CCC(O)CC2)cc2nc(NCc3cccc(Cl)c3)oc12 | –
2 | 24.6 | 65 | – | CCCN(CC1CCOC1)C(=O)c1cc(OC)c2oc(NCc3cccc(Cl)c3)nc2c1 (racemic) | –
3 | – | 38.3 | 1.4 | COc1cc(C(=O)N2C[C@@H](C)OC[C@H]2CCO)cc2nc(N[C@H](C)c3cccc(Cl)c3)oc12 | –
4 | – | 61.7 | – | CCC1CC(O)C(C)CN1C(=O)c1cc(OC)c2oc(NCc3cccc(Cl)c3)nc2c1 (racemic) | –
5 | 6.8 | 65 | 0.26 | CC[C@@H]1CO[C@@](C)(CCO)CN1C(=O)c1cc(OC)c2oc(N[C@H](C)c3cccc(Cl)c3)nc2c1 | Vd [4]: 3.7 L/kg; NOAEL [5]: 1111 ng/mL; AUC/dose [6]: 0.32 kg·h/L; MRT [7]: 1.2 h; blood plasma ratio [8]: 1.07; half-life [9]: 1 h; clearance [10]: 65 mL/min/kg
6 | – | 15.5 | 0.29 | COc1cc(C(=O)N2CC(C)OCC2CO)cc2nc(N[C@H](C)c3cccc(Cl)c3)oc12 (stereo partly drawn) | Vd [4]: 2.7 L/kg; AUC/dose [6]: 0.47 kg·h/L; MRT [7]: 1.3 h; blood plasma ratio [8]: 0.88; half-life [9]: 1.1 h; clearance [10]: 40 mL/min/kg
7 | 4.1 | 14.3 | 3.6 | COc1cc(C(=O)N2CCC(O)C(C)C2)cc2nc(NCc3cc(Cl)ccn3)oc12 (racemic) | –
8 | 6.2 | – | – | O=C(NCc1cccc(Cl)c1)c1ccc2cn(CCN3CCOC3=O)nc2c1 | clearance [10]: 23.3 mL/min/kg
9 | – | 56.7 | 0.39 | COc1cc(C(=O)N2CC(C)(CCO)OC[C@H]2C)cc2nc(N[C@H](CF)c3cccc(Cl)c3)oc12 (stereo partly drawn) | Vd [4]: 3.3 L/kg; AUC/dose [6]: 0.33 kg·h/L; MRT [7]: 1.1 h; blood plasma ratio [8]: 0.94; half-life [9]: 1.1 h; clearance [10]: 53.3 mL/min/kg
10 | 8.4 | 45 | 1.4 | COc1cc(C(=O)N2CCC(O)C(C)C2)cc2nc(NCc3cccc(Cl)c3)oc12 (racemic) | –
11 | 7.1 | 35 | 20 | COc1cc(C(=O)N2CCC(O)C(C)C2)cn2nc(NCc3cccc(Cl)c3)nc12 (racemic) | –
12 | – | 58.3 | – | COc1cc(C(=O)N2CCCC2(C)C)cc2nc(NCc3cccc(Cl)c3)oc12 | –
13 | – | – | 8.3 | COc1cc(C(=O)N2CCC(O)C(C)C2)cc2nc(NCc3cc(Cl)ccc3O)oc12 (racemic) | –
14 | – | 41.7 | 8 | COc1cc(C(=O)N2CC(C)(CCO)OC[C@H]2C)cc2nc(NCc3cc(Cl)ccn3)oc12 (stereo partly drawn) | Vd [4]: 2 L/kg; NOAEL [5]: > 10000 ng/mL; AUC/dose [6]: 0.23 kg·h/L; MRT [7]: 0.46 h; blood plasma ratio [8]: 1.08; half-life [9]: 0.44 h; clearance [10]: 66.7 mL/min/kg
15 | – | 56.7 | 3 | COc1cc(C(=O)N2CC(C)OCC2C2CC(O)C2)cc2nc(N[C@H](CF)c3cccc(Cl)c3)oc12 (stereo partly drawn) | –
16 | 12.7 | 56.7 | 2.6 | COc1cc(C(=O)N2CC(C)C(O)CC2C)cc2nc(NCc3cccc(Cl)c3)oc12 (stereo not drawn) | –
17 | – | 45 | 8.2 | COc1cc(C(=O)N2CC(C)OCC2C2CC(O)C2)cc2nc(NCc3cc(Cl)ccn3)oc12 (stereo not drawn) | –
18 | 0.94 | 4.5 | 0.81 | COc1cc(C(=O)N2CC(C)C(O)CC2CCO)cc2nc(NCc3cccc(Cl)c3)oc12 (racemic) | –

Row | Papp A→B at 2 h [1] [×10⁻⁶ cm/s] | CLhep predicted at 1 µM [2] [mL/min/kg] | MEC [3] [µM] | Compound | other results
19 | – | 56.7 | 3.4 | COc1cc(C(=O)N2CC(C)OCC2C2CC(O)C2)cc2nc(N[C@H](C)c3cccc(Cl)c3)oc12 (stereo partly drawn) | –
20 | – | 51.7 | 6.3 | COc1cc(C(=O)N2CC[C@@H](O)C(C)(C)C2)cc2nc(NCc3cccc(Cl)c3)oc12 (racemic) | –
21 | 13.8 | 63.3 | 0.26 | COc1cc(C(=O)N2CC(C)C(O)CC2C2CC2)cc2nc(NCc3cccc(Cl)c3)oc12 (racemic) | –
22 | – | 43.3 | 0.58 | COc1cc(C(=O)N2CCOC(C)(CCO)C2)cc2nc(N[C@H](C)c3cccc(Cl)c3)oc12 (stereo partly drawn) | bioavailability [11]: 38%; Vd [4]: 5.6 L/kg; AUC/dose [6]: 0.33 kg·h/L; MRT [7]: 1.8 h; blood plasma ratio [8]: 1.07; half-life [9]: 2.7 h; clearance [10]: 48.3 mL/min/kg
23 | – | – | 0.03 | COc1cc(C(=O)N2CC(C)CCC2CCO)cc2nc(NCc3cccc(Cl)c3)oc12 (stereo in doubt; 37b) | CLH ([2]; 1.5 h, 1 µM): 56.7 mL/min/kg
24 | 19.1 | 63.3 | 0.32 | COc1cc(C(=O)N2CC(C)CCC2CCO)cc2nc(NCc3cccc(Cl)c3)oc12 (racemic) | –
25 | 10.1 | 45 | 2.8 | COc1cc(C(=O)N2C[C@H](C)OC[C@@H]2CCO)cc2nc(N[C@H](C)c3cccc(Cl)c3)oc12 | –
26 | 11.1 | 20 | 17 | COc1cc(C(=O)N2CC(C)OCC2CCO)cc2nc(NCc3cc(Cl)ccn3)oc12 (stereo not drawn) | Vd [4]: 1.3 L/kg; NOAEL [5]: > 10000 ng/mL; AUC/dose [6]: 0.39 kg·h/L; MRT [7]: 0.51 h; blood plasma ratio [8]: 1.08; half-life [9]: 0.5 h; clearance [10]: 40 mL/min/kg
27 | – | – | 1.3 | COc1cc(C(=O)N2CCOCC2(C)C)cc2nc(NCc3cccc(Cl)c3)oc12 | –
28 | 7.2 | 50 | 13 | COc1cc(C(=O)N2CC(C)OCC2C2CC(O)C2)cn2nc(NCc3cccc(Cl)c3)nc12 (stereo not drawn) | –
29 | – | 36.7 | – | COc1cc(C(=O)N2CC[C@H](O)[C@@H](C)C2)cc2nc(NCc3cccc(Cl)c3)oc12 | –
30 | – | 46.7 | – | COc1cc(C(=O)N2CCC(O)C(C)C2)cc2nc(NC3(c4cccc(Cl)c4)CC3)oc12 (racemic) | –
31 | 0.93 | 40 | – | COc1cc(C(=O)N2CCC(O)C(C)C2)cc2nc(NCc3cncc(Cl)c3)oc12 (racemic) | –
32 | – | – | – | CCCCCCOC(=O)NC(=N)c1ccc(NCc2nc3cc(C(=O)N(CCC(=O)OCC)c4ccccn4)ccc3n2C)cc1 [DABIGATRAN ETEXILATE] | bioavailability [11]: 1.9%; Vd [4]: 0.54 L/kg; AUC/dose [6]: 3 kg·h/L; MRT [7]: 1.6 h; half-life [9]: 1.2 h; clearance [10]: 9.83 mL/min/kg
33 | 8.1 | 46.7 | 15 | COc1cc(C(=O)N2CC(C)(CCO)OC[C@H]2C)cn2nc(NCc3cccc(Cl)c3)nc12 (stereo partly drawn) | Vd [4]: 2.2 L/kg; NOAEL [5]: > 10000 ng/mL; AUC/dose [6]: 0.16 kg·h/L; MRT [7]: 0.36 h; blood plasma ratio [8]: 1.35; half-life [9]: 0.32 h; clearance [10]: 76.7 mL/min/kg
34 | – | 58.3 | 0.29 | COc1cc(C(=O)N2CC(C)(CCO)OC[C@H]2C)cc2nc(N[C@H](C)c3cccc(Cl)c3)oc12 (stereo partly drawn) | –
35 | – | 31.7 | 11 | COc1cc(C(=O)N2CC(C)OCC2CCO)cn2nc(NCc3cccc(Cl)c3)nc12 (stereo not drawn) | –
